What all share (assay): NCI-60 single-dose antiproliferative screen
What all share (format): cell-based

One assay concerns HOP-62. Particulars: Homo sapiens, HOP-62, 48 h, read-out: growth percent. An outline of the steps:
(§1)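 NCI-60 protocol. Lines were grown in RPMI 1640 with 5% FBS and 2 mM L-glutamine, plated and incubated 24 h at 37 °C; time-zero plates were TCA-fixed. The test compound was dissolved in DMSO, diluted in medium with 50 μg/mL gentamicin and given once at a final 10^-5 M (DMSO control) for 48 h. Cells were fixed with cold TCA (1 h, 4 °C) and stained with 0.4% SRB in 1% acetic acid for 10 min. Dye was dissolved in 10 mM Trizma base and read at 515 nm. Growth percent was calculated from time-zero, test and control ODs.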

Another assay deals with M14. To be noted: Homo sapiens, M14, 48 h, read-out: growth percent. An outline of the steps:
as §1

A further assay has as its system OVCAR-3. To be noted: Homo sapiens, OVCAR-3, 48 h, read-out: growth percent. The method in brief: as §1
The subject of a further assay is MOLT-4. To be noted: Homo sapiens, MOLT-4, 48 h, read-out: growth percent. An outline of the steps: as §1
The next assay has as its system OVCAR-8. To be noted: Homo sapiens, OVCAR-8, 48 h, read-out: growth percent. An outline of the steps:
as §1

Another assay deals with SF-268. To be noted: Homo sapiens, SF-268, 48 h, read-out: growth percent. An outline of the steps: as §1
In a further assay the test system is OVCAR-4. Particulars: Homo sapiens, OVCAR-4, 48 h, read-out: growth percent. The method in brief:
as §1

The next assay deals with IGROV1. To be noted: Homo sapiens, IGROV-1, 48 h, read-out: growth percent. An outline of the steps:
as §1

Another assay deals with SF-539. To be noted: Homo sapiens, SF-539, 48 h, read-out: growth percent. An outline of the steps:
(§2)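 Cells grown in RPMI 1640 with 5% FBS and 2 mM L-glutamine, plated and held 24 h at 37 °C; time-zero plates TCA-fixed. DMSO stocks were diluted in gentamicin-containing medium to a final 10^-5 M, with a DMSO-only control. Exposure 48 h, 5% CO2. Adherent cells TCA-fixed 1 h at 4 °C, stained with 0.4% SRB, solubilised in 10 mM Trizma base, read at 515 nm. Growth percent derived from ODtzero, ODtest and ODctrl.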

The subject of another assay is NCI-H322M. To be noted: Homo sapiens, 48 h, read-out: growth percent. The method in brief:
as §1

For the next assay, the system named is SW-620. Particulars: Homo sapiens, SW-620, 48 h, read-out: growth percent. An outline of the steps: as §2
The test system of the next assay is SN12C. Particulars: Homo sapiens, 48 h, read-out: growth percent. An outline of the steps:
as §2

Another assay relates to DU-145. To be noted: Homo sapiens, DU-145, 48 h, read-out: growth percent. The method in brief:
as §1

The next assay has as its system SNB-75. Particulars: Homo sapiens, SNB-75, 48 h, read-out: growth percent. An outline of the steps: as §2
In a further assay the test system is CCRF-CEM. Particulars: Homo sapiens, 48 h, read-out: growth percent. An outline of the steps:
as §1

The next assay relates to MDA-MB-231 ATCC. Particulars: Homo sapiens, MDA-MB-231, 48 h, read-out: growth percent. An outline of the steps: as §1
For a further assay, the system named is A549/ATCC. Particulars: Homo sapiens, A549, 48 h, read-out: growth percent. An outline of the steps: as §1
The next assay relates to SK-MEL-28. To be noted: Homo sapiens, SK-MEL-28, 48 h, read-out: growth percent. The method in brief: as §2
For the next assay, the system named is UACC-257. Particulars: Homo sapiens, UACC-257, 48 h, read-out: growth percent. An outline of the steps:
as §2

Another assay concerns ACHN. Particulars: Homo sapiens, 48 h, read-out: growth percent. The method in brief:
as §1

On to `COc1cc(CNC(=O)CCCC/C=C/C(C)C)ccc1OCc1cn(-c2ccc([N+](=O)[O-])cc2)nn1` [14e, (E)-N-(3-Methoxy-4-((1-(4-nitrophenyl)-1H-1,2,3-triazol-4-yl)methoxy)benzyl)-8methylnon-6-enamide], for which the activity at 10 µM with HOP-62 was 80.9%; in the assay on M14 it was 89.7%; in the assay with OVCAR-3 it was 92.7%; in the assay with MOLT-4, 79.3%; in the assay on OVCAR-8, 82.9%; with SF-268 it was 86.1%. Besides, the activity at 10 µM was found to be 87.2% with OVCAR-4; 90.4% with IGROV1; 104% in the assay with SF-539; 97.9% in the assay on NCI-H322M; 99.8% with SW-620; 91.7% in the assay on SN12C. Also, the activity at 10 µM with DU-145 amounted to 105%; in the assay on SNB-75 it was 83.9%; in the assay with CCRF-CEM it was 84.9%; in the assay on MDA-MB-231 ATCC it was 75.3%; in the assay on A549/ATCC, 84.1%; in the assay with SK-MEL-28, 102%. For the same compound, the values for the activity at 10 µM with UACC-257 and in the assay on ACHN were 82.6% and 82%, respectively.

For `COc1cc(CNC(=O)CCCC/C=C/C(C)C)ccc1OCc1cn(-c2cccc([N+](=O)[O-])c2)nn1` [14f, (E)-N-(3-Methoxy-4-((1-(3-nitrophenyl)-1H-1,2,3-triazol-4-yl)methoxy)benzyl)-8-methylnon-6-enamide], the activity at 10 µM was determined as 97.4% in the assay with HOP-62; 93.4% with M14; 105% in the assay with OVCAR-3; 86.6% in the assay on MOLT-4; 76.9% with OVCAR-8; 92.2% with SF-268. Further, the activity at 10 µM came out at 94.2% in the assay on OVCAR-4; 89.4% in the assay with IGROV1; 94.4% in the assay on SF-539; 94.1% in the assay with NCI-H322M; 97.4% in the assay on SW-620; 89.5% with SN12C. In addition, the activity at 10 µM worked out at 109% in the assay on DU-145; 92% with SNB-75; 90.2% in the assay with CCRF-CEM; 88.4% in the assay with MDA-MB-231 ATCC; 92% in the assay with A549/ATCC; 106% with SK-MEL-28. In addition, the activity at 10 µM in the assay with UACC-257 is 94.4%; in the assay on ACHN it was 78.9%.

As to `COc1cc(CNC(=O)CCCC/C=C/C(C)C)ccc1OCc1cn(-c2ccc(C)cc2)nn1` [14n, (E)-N-(3-Methoxy-4-((1-(p-tolyl)-1H-1,2,3-triazol-4-yl)methoxy)benzyl)-8-methylnon-6-enamide], the activity at 10 µM with HOP-62 stood at 86.4%; with M14, 93.3%; in the assay on OVCAR-3, 91.8%; in the assay on MOLT-4 it was 83.5%; in the assay on OVCAR-8, 76.5%; in the assay with SF-268 it was 81.7%. The activity at 10 µM in the assay on OVCAR-4 came to 88.8%; in the assay on IGROV1 it was 98.5%; in the assay on SF-539 it was 100%; in the assay on NCI-H322M, 89.4%; in the assay on SW-620, 102%; in the assay with SN12C, 89.3%. Moreover, the activity at 10 µM worked out at 97% with DU-145; 99.5% in the assay with SNB-75; 87.3% in the assay on CCRF-CEM; 72.2% in the assay on MDA-MB-231 ATCC; 84% in the assay on A549/ATCC; 114% with SK-MEL-28. Further, the activity at 10 µM was 88.2% in the assay on UACC-257 and 72% with ACHN.

For the compound `COc1cc(CNC(=O)CCCC/C=C/C(C)C)ccc1OCc1cn(-c2ccccc2Cl)nn1` [14c, (E)-N-(4-((1-(2-Chlorophenyl)-1H-1,2,3-triazol-4-yl)methoxy)-3-methoxybenzyl)-8-methylnon-6-enamide], the activity at 10 µM in the assay on HOP-62 worked out at 82%; in the assay with M14, 92.6%; in the assay on OVCAR-3 it was 101%; in the assay on MOLT-4, 81%; in the assay with OVCAR-8, 89.6%; in the assay with SF-268, 87.8%. The activity at 10 µM in the assay on OVCAR-4 came out at 87.9%; in the assay on IGROV1, 98.8%; in the assay on SF-539, 104%; in the assay with NCI-H322M it was 89.4%; in the assay on SW-620, 100%; with SN12C it was 94.5%. For the same compound, the activity at 10 µM was determined as 99.2% in the assay with DU-145; 87.3% in the assay with SNB-75; 87.9% in the assay with CCRF-CEM; 80.8% in the assay with MDA-MB-231 ATCC; 84.3% in the assay with A549/ATCC; 106% in the assay on SK-MEL-28. Besides, the activity at 10 µM in the assay with UACC-257 stood at 87.9%; with ACHN, 74.1%.

For the compound `COc1cc(CNC(=O)CCCC/C=C/C(C)C)ccc1OCc1cn(-c2cccc(Cl)c2)nn1` [14b, (E)-N-(4-((1-(3-Chlorophenyl)-1H-1,2,3-triazol-4-yl)methoxy)-3-methoxybenzyl)-8-methylnon-6-enamide], the activity at 10 µM with HOP-62 is 71.5%; with M14, 94.1%; with OVCAR-3 it was 84.4%; in the assay with MOLT-4 it was 92.8%; in the assay on OVCAR-8, 57.2%; in the assay on SF-268 it was 82.5%. In addition, the activity at 10 µM in the assay on OVCAR-4 stood at 67.2%; with IGROV1, 79.9%; in the assay with SF-539 it was 82%; in the assay on NCI-H322M it was 86.2%; in the assay with SW-620 it was 92.8%; in the assay with SN12C it was 84.2%. For the same compound, the activity at 10 µM with DU-145 worked out at 95.9%; with SNB-75 it was 75.8%; with CCRF-CEM it was 87.3%; with MDA-MB-231 ATCC it was 64.8%; in the assay on A549/ATCC it was 82.9%; in the assay with SK-MEL-28, 106%. The activity at 10 µM worked out at 90.1% in the assay with UACC-257 and 73% in the assay on ACHN.

Turning to `COc1cc(CNC(=O)CCCC/C=C/C(C)C)ccc1OCc1cn(-c2ccc(Cl)cc2)nn1` [14a, (E)-N-(4-((1-(4-Chlorophenyl)-1H-1,2,3-triazol-4-yl)methoxy)-3-methoxybenzyl)-8-methylnon-6-enamide], the activity at 10 µM in the assay with HOP-62 is 84%; with M14, 90.6%; in the assay with OVCAR-3, 105%; in the assay on MOLT-4, 82%; with OVCAR-8, 79%; in the assay on SF-268, 84%. Besides, the activity at 10 µM in the assay with OVCAR-4 stood at 82.6%; in the assay with IGROV1, 93.4%; in the assay with SF-539, 87.1%; in the assay on NCI-H322M it was 92.2%; with SW-620 it was 88.7%; in the assay with SN12C, 80.2%. The activity at 10 µM was determined as 98.9% in the assay with DU-145; 76.4% in the assay on SNB-75; 72.4% in the assay with CCRF-CEM; 79.5% with MDA-MB-231 ATCC; 85.3% with A549/ATCC; 106% with SK-MEL-28. The activity at 10 µM turned out to be 91.6% in the assay with UACC-257 and 59.7% in the assay on ACHN.

For `COc1cc(CNC(=O)CCCC/C=C/C(C)C)ccc1OCc1cn(-c2ccc(C)c(C)c2)nn1` [14p, (E)-N-(4-((1-(3,4-Dimethylphenyl)-1H-1,2,3-triazol-4-yl)methoxy)-3-methoxybenzyl)-8-methylnon-6-enamide], the activity at 10 µM in the assay with HOP-62 came out at 97.4%; with M14, 93.5%; with OVCAR-3, 100%; in the assay on MOLT-4 it was 78.5%; in the assay on OVCAR-8, 83.3%; in the assay on SF-268, 94.6%. In addition, the activity at 10 µM in the assay with OVCAR-4 was 84.9%; in the assay on IGROV1 it was 98.8%; in the assay with SF-539, 105%; in the assay on NCI-H322M it was 101%; with SW-620 it was 95.2%; with SN12C it was 88.4%. For the same compound, the activity at 10 µM in the assay on DU-145 is 108%; in the assay with SNB-75 it was 91%; in the assay on CCRF-CEM, 75.5%; in the assay with MDA-MB-231 ATCC, 89.3%; in the assay on A549/ATCC, 82.2%; in the assay on SK-MEL-28 it was 112%. In addition, the values for the activity at 10 µM with UACC-257 and with ACHN were 81.9% and 68.5%, respectively.

The record behind these values is publication PMC9476207 (ACS Omega, 2022).
